# Screening results deposited in PubChem by several laboratories.
# Sampled rows, rich in hits. Any-hit rate of the full collection: about 6.7%.
# CSC inhib: cancer stem cell viability inhibitors, primary screen, luminescence; cancer stem cell-like cells viability; inhibition, % at 7.5 µM; 1.1% of 300,000 active; in the data active = inhibition above about 75%; tested in HMLE shEcad cells
# GRIN3A LBD mod: binders of NR3A ligand-binding domain, primary screen, biophysical, differential scanning fluorimetry, uHTS; Glutamate receptor ionotropic, NMDA 3A (GRIN3A) ligand-binding domain; NR3A LBD differential scanning fluorimetry, Tm shift; 0% = protein alone, 100% = glycine-bound protein; Tm shift relative to glycine control, % at 25 µM; 2.5% of 340,000 active; AID 1259313, 2017;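 active = melting temperature shift of at least 10% of the positive control shift, at one fixed dose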
# PREPL inhibitor: PREPL enzyme inhibitors, primary screen, biochemical, fluorescence polarization. recombinant PREPL, fluorescence polarization activity-based probe. inhibition, % at 5.96 µM. 0.68% of 320,000 active. AID 2751, 2010; in the data active = inhibition above about 43%
# Target sequence (Q4J6C6 whole entry, looked up): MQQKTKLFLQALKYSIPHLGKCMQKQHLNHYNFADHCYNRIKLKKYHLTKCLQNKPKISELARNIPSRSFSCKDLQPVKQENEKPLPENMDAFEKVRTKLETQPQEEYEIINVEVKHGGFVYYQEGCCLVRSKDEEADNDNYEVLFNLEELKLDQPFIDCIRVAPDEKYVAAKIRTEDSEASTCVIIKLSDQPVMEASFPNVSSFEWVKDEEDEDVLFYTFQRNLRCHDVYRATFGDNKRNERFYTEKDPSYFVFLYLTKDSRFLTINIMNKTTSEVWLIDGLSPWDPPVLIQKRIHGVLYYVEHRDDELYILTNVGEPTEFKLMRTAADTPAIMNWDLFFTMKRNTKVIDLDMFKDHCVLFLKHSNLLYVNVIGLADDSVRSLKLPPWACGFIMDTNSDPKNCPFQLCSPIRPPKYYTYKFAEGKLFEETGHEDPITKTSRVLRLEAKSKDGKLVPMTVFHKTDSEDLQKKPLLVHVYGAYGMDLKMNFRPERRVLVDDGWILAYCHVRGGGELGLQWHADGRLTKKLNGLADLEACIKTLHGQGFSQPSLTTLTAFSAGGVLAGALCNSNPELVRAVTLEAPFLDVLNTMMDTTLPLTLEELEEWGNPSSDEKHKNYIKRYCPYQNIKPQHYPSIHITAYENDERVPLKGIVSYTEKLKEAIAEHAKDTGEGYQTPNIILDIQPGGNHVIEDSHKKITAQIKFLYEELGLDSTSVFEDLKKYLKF
# Beta apoptosis: inhibitors of cytokine-induced beta cell apoptosis, primary screen, luminescence; INS-1E cytokine-induced death, ATP luminescence, 48 h; percent of positive-control rescue, neutral wells zero; protection from apoptosis, % (concentration not given with the values); 0.8% of 300,000 active;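 active = Every replicate reaches about 75%, or at least half do and their mean reaches it too, limit read from the data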;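 note: higher means more ATP so stronger rescue from cytokine killing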
# T cruzi inh: inhibitors of intracellular T. cruzi growth, primary screen, luminescence, NIH3T3 host cells. T. cruzi beta-gal in NIH3T3, 90 h. inhibition, % (concentration not given with the values). 1.4% of 300,000 active;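 active = mean inhibition across valid replicates above about 55%, limit read from the data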;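 note: signal also drops with host cell toxicity which is not excluded here; higher percent means less beta-gal luminescence so fewer parasites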
#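 System: mouse NIH/3T3 fibroblasts infected with β-gal-expressing T. cruzi Tulahuen C4 / Input: NIH/3T3 cells, 5,000 per well / Buffer or medium: Low-serum DMEM with 2% FBS / Probe or stimulus: 5000 reporter trypomastigotes per well / Schedule: ≥90 h infection period, 3 h prior cell attachment / Measured by: GalScreen luminescence, 60 min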
# CHOP inh: inhibitors of CHOP promoter induction, primary screen, cell-based, unfolded protein response, luciferase reporter | 3.8% of 220,000 active | inhibition, % at 10 µM | CHO-K1 CHOP-promoter luciferase, tunicamycin-induced, 15-18 h;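 active = compounds that reduced the stress-induced luciferase reporter signal by more than about 70% of percent inhibition, limit read from the data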
# Numbers stand for hits; - = inactive; . = no result shown.
SMILES,CSC inhib,GRIN3A LBD mod,PREPL inhibitor,Beta apoptosis,T cruzi inh,CHOP inh
CN1CCN(c2ccc(Nc3ccnc4cc(Cl)ccc34)cc2)CC1,-,-,-,-,60.3,.
Cc1ccc(C2=Nc3ccccc3N=C(c3ccco3)C2)c(O)c1,-,-,-,-,-,72
O=C1COc2ccc(S(=O)(=O)N3CCN(c4ccccc4F)CC3)cc2N1,.,12,-,.,-,.
COc1ccc(Cc2nnc(N/N=C/c3ccc(Br)cc3)[nH]c2=O)cc1OC,-,-,-,-,-,-
O=[N+]([O-])c1ccc(-c2cnc(SCc3ccccc3Cl)[nH]2)cc1,-,13,-,-,-,-
Cc1ccc(/C=N/N2CCN(c3ccccc3)CC2)cc1,-,-,-,-,-,-
CC(C)CCOc1ccc(C(=O)NN2C(=O)NC3(CCCCC3)C2=O)cc1,.,-,-,-,-,.
CN(C(=O)CN1C(=O)S/C(=C\c2ccccc2)C1=O)C1CCS(=O)(=O)C1 (centres undefined),-,-,-,-,-,.
O=C(CS(=O)(=O)c1ccccc1)N1CCc2ccccc21,-,-,-,-,-,-
Oc1ccc(-c2cn3c(n2)SCC3)cc1,.,37,-,-,-,-
CCn1c(C)cc(/C=C2\NC(=O)N(Cc3ccc(Cl)cc3)C2=O)c1C,-,-,-,-,55,-
CCCc1cc(=O)[nH]c(SCC(=O)N(C)C2CCCCC2)n1,-,-,-,-,.,.
O=C1/C(=C/c2ccc(N3CCOCC3)o2)SC(=Nc2ccccc2)N1CCc1c[nH]c2ccccc12,85,-,-,101,71,-
COc1ccc(S(=O)(=O)N2CCCCCC2)cc1N(C)S(=O)(=O)c1ccccc1,-,12.2,-,-,-,-
c1ccc(-c2csc(Nc3ncccn3)n2)cc1,.,-,-,-,-,-
CCOc1ccc(N2C(=O)CC(N3CCN(C(=O)CN4CCCC4)CC3)C2=O)cc1 (centres undefined),-,-,-,-,-,-
O=C(CSCc1nc2scc(-c3cccs3)c2c(=O)[nH]1)Nc1ccccn1,-,-,-,-,-,.
O=[N+]([O-])c1cccc(S(=O)(=O)N2CCC(c3nc(-c4ccncc4)no3)CC2)c1,-,-,-,-,61,-
CC(=O)Nc1cccc(-c2csc(Nc3ccc(Cl)cn3)n2)c1,-,13.9,-,.,-,-
Cc1nnc(SC(C)C(=O)Nc2ccc(N3CCOCC3)cc2)n1Cc1ccccc1 (centres undefined),.,-,.,.,.,.
COc1ccc(C2=NOC(C(=O)N3CCCCCC3)C2)cc1OC (centres undefined),-,-,-,-,-,-
Cc1ccc(O)c(N=Nc2nccs2)c1,-,-,-,88.5,.,.
Cc1cc(SCC(=O)c2ccc(O)c(O)c2)n2nc(C)c(-c3ccccc3)c2n1,119,23,-,-,-,-
NS(=O)(=O)c1ccc(N=Nc2c(-c3ccccc3)[nH]n(-c3nc(-c4ccccc4)cs3)c2=O)cc1,-,26,-,-,-,-
COc1ccc([C@@H]2C[C@H]3CN(Cc4ccccc4OC)C(=O)[C@]34CCCN24)cc1C,-,-,-,-,-,-
SMILES,CSC inhib,GRIN3A LBD mod,PREPL inhibitor,Beta apoptosis,T cruzi inh,CHOP inh
Cc1nc2ccc(NC(=O)c3cc(S(=O)(=O)N4CCOCC4)ccc3C)cc2s1,-,-,-,-,-,-
C/C(=N/NC(=O)c1cc(-c2cccc([N+](=O)[O-])c2)n[nH]1)c1cccc(O)c1,-,10,-,-,-,-
O=c1cc(O)nc(SCc2ccccc2)n1-c1ccc(Cl)cc1,-,-,-,-,-,-
CSc1ccccc1NC(=S)N/N=C/c1cccn1Cc1cccc(C)c1,-,-,-,-,65,-
Nc1[nH]n2c(=O)cc(-c3ccccc3)nc2c1N=Nc1ccccc1,92,16,-,-,-,-
CC(CCCN(C)C)C(Cc1ccccc1)c1ccccc1 (centres undefined),-,-,-,-,-,.
O=C(N/N=C\c1ccc(-c2ccc([N+](=O)[O-])cc2)o1)c1ccc2c(c1)OCO2,-,31,-,-,-,-
COc1ccc(C(C)=NNc2ccc([N+](=O)[O-])cc2S(=O)(=O)Nc2ccccc2C(=O)O)c(OC)c1,.,-,-,-,.,.
NC(=O)CSc1nc2ccccc2c(=O)n1-c1ccccc1,-,-,-,-,-,.
Cc1ccc(CN2CCN(Cc3cccc4nccnc34)CC2CCO)cc1 (centres undefined),-,-,-,-,-,-
NS(=O)(=O)c1ccc(NC(=O)CSc2nnc(-c3ccc(O)cc3)o2)cc1,-,26,-,-,-,.
Cc1nn(-c2ccc(Cl)cc2)c(Cl)c1/C=N/NC(=O)c1ccc(NS(=O)(=O)c2cccs2)cc1,-,14,-,-,-,.
CC1=CC(=C(C#N)c2nc3ccccc3s2)C=C(C)N1c1ccc(F)cc1,-,-,-,-,-,-
OCCCn1c(CCNc2nc(-c3ccc(Cl)cc3)cs2)nc2cc(C(F)(F)F)ccc21,78,-,-,-,-,.
Cc1cc(C)nc(Nc2ccc(N3CCCC3)cc2)n1,-,-,44,-,-,-
Cc1cc(Cl)c(OCCOCCN2CCCCC2)c(Br)c1,-,-,-,-,-,-
Cc1cccc2c1ncc1c(=O)n(-c3ccccc3)[nH]c12,-,-,-,-,-,.
CC(=O)Nc1ccc(NC(=O)C(C)OC(=O)c2ccc3c(c2)OCCO3)cc1 (centres undefined),-,-,-,-,-,-
COc1ccc(CN2CCN(C(=O)CC(C)C)CC2)cc1Br,-,-,-,-,-,.
C=CCc1cccc(OC)c1OCCOCCn1ccnc1,-,12,-,-,-,-
COc1cc2c(cc1OC)CN(C(=O)/C=C/c1ccccc1[N+](=O)[O-])CC2,-,-,-,-,-,.
COc1ccccc1CNC(=O)C(=O)NCC1CCCN1S(=O)(=O)c1cccs1 (centres undefined),-,-,-,-,62,.
CCOc1ccccc1/C=C(/NC(=O)c1ccccc1)C(=O)N1CCCCC1,-,-,-,-,-,.
CCOC(=O)CSc1nc(C(C)(C)C)nc2ccccc12,-,-,-,-,-,-
O=C(c1cc(-c2ccc(Cl)cc2)n(-c2ccc(Cl)cc2)n1)N1CCOCC1,.,-,-,-,-,73.3
O=C(O)c1cc(-n2[nH]c(=O)c3ccccc3c2=O)ccc1Cl,-,-,-,-,-,.
